Laboratory results as given in ChEMBL document CHEMBL1123788, “Synthesis and antitumor activity of tropolone derivatives. 5” (J Med Chem, 1987).
≈ marks a conversion by molar mass, not a printed value. Calls of active or inactive are those of the source. No cut-off for these calls is given here.

Columns and labels:
[1] = tested on: P388; assay: In vivo antitumor activity against leukemia P388 in mice at 2.5 mg/kg dosage administered intraperitoneally once a day for 1 and 5 days; assay type: functional, Mus musculus; conditions: route intraperitoneal
Procedure, shortened: (§1)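 Mice bearing P388 leukemia were given the compound intraperitoneally once daily for 1 and 5 days, at doses of 0.6 to 400 mg/kg; single-dose screens were run at 400 mg/kg. Antitumor activity is reported as T/C, %.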

[2] = tested on: P388; assay: In vivo antitumor activity against leukemia P388 in mice at 0.6 mg/kg dosage administered intraperitoneally once a day for 1 and 5 days; assay type: functional, Mus musculus; conditions: route intraperitoneal; procedure, shortened: as §1
[3] = In vitro inhibition of KB cell growth; assay type: functional, cell-based; conditions: Homo sapiens
[4] = tested on: P388; assay: In vivo antitumor activity against leukemia P388 in mice at 5 mg/kg dosage administered intraperitoneally once a day for 1 and 5 days; assay type: functional, Mus musculus; conditions: route intraperitoneal; procedure, shortened: as §1
[5] = tested on: P388; assay: In vivo antitumor activity against leukemia P388 in mice at 400 mg/kg dosage administered intraperitoneally once a day for 1 and 5 days; compound is inactive; assay type: functional, organism-based; design: dose 400 mg/kg; conditions: Mus musculus; procedure, shortened: as §1
[6] = tested on: P388; assay: In vivo antitumor activity against leukemia P388 in mice at 400 mg/kg dosage administered intraperitoneally once a day for 1 and 5 days; assay type: functional, Mus musculus; conditions: route intraperitoneal; procedure, shortened: as §1
[7] = tested on: P388; assay: In vivo antitumor activity against leukemia P388 in mice at 200 mg/kg dosage administered intraperitoneally once a day for 1 and 5 days; assay type: functional, Mus musculus; conditions: route intraperitoneal; procedure, shortened: as §1
[8] = tested on: P388; assay: In vivo antitumor activity against leukemia P388 in mice at 50 mg/kg dosage administered intraperitoneally once a day for 1 and 5 days; assay type: functional, Mus musculus; conditions: route intraperitoneal; procedure, shortened: as §1
[9] = tested on: P388; assay: In vivo antitumor activity against leukemia P388 in mice at 100 mg/kg dosage administered intraperitoneally once a day for 1 and 5 days; assay type: functional, Mus musculus; conditions: route intraperitoneal; procedure, shortened: as §1

COc1ccc(C(c2ccc(C(C)C)cc(=O)c2O)c2ccc(C(C)C)cc(=O)c2O)cc1
T/C [1]: 134%
T/C [2]: 127%
IC50 [3]: 0.5 µg/mL (≈ 1.12 µM)
T/C [4]: 173%

COc1ccc(C(c2ccc(C(C)C)cc(=O)c2OC)c2ccc(C(C)C)cc(=O)c2OC)cc1
T/C [5]: inactive

CCOC(c1ccc(OC)cc1)c1ccc(C(C)C)cc(=O)c1O (centres undefined)
T/C [6]: 140%
IC50 [3]: 0.5 µg/mL (≈ 1.52 µM)
T/C [7]: 128%
T/C [8]: 119%
T/C [9]: 140%

CNc1cc(C(C)C)ccc(C(c2ccc(OC)cc2)c2ccc(C(C)C)cc(=O)c2O)c1=O (centres undefined)
IC50 [3]: 50 µg/mL (≈ 109 µM)
T/C [5]: inactive

COc1ccc(C(c2ccc(C(C)C)cc(OC)c2=O)c2ccc(C(C)C)cc(OC)c2=O)cc1
IC50 [3]: 23.5 µg/mL (≈ 49.5 µM)
T/C [5]: inactive

COc1ccc(C(c2ccc(C(C)C)cc(=O)c2O)c2ccc(C(C)C)cc(OC)c2=O)cc1 (centres undefined)
T/C [6]: 60%
IC50 [3]: 1.7 µg/mL (≈ 3.69 µM)
T/C [7]: 148%
T/C [9]: 133%

COc1ccc(C(c2ccc(C(C)C)cc(=O)c2OC)c2ccc(C(C)C)cc(OC)c2=O)cc1 (centres undefined)
IC50 [3]: 5.4 µg/mL (≈ 11.4 µM)
T/C [5]: inactive

C/N=c1\cc(C(C)C)ccc(C(c2ccc(OC)cc2)c2ccc(C(C)C)cc(NC)c2=O)c1O (centres undefined)
IC50 [3]: 100 µg/mL (≈ 212 µM)
T/C [5]: inactive

COc1ccc(C(c2ccc(C(C)C)cc(S)c2=O)c2ccc(C(C)C)cc(S)c2=O)cc1
IC50 [3]: 5.3 µg/mL (≈ 11.1 µM)
T/C [5]: inactive
